Sampled rows, rich in hits. Any-hit rate of the full collection: about 3%.
ABHD5 PLIN5 PPI: ABHD5-PLIN5 interaction inhibitors, primary screen, cell lysate, split luciferase complementation, luminescence; Split G. princeps luciferase complementation, 4 h; inhibition, % at 4 µM; 0.78% of 360,000 active;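 active = inhibition above the mean inhibition across every tested compound plus 3 SD, cut at about 22% in these data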;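 also: 0% = DMSO only wells and the 100% control is not disclosed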
Target sequence (Q00G26 whole entry, looked up): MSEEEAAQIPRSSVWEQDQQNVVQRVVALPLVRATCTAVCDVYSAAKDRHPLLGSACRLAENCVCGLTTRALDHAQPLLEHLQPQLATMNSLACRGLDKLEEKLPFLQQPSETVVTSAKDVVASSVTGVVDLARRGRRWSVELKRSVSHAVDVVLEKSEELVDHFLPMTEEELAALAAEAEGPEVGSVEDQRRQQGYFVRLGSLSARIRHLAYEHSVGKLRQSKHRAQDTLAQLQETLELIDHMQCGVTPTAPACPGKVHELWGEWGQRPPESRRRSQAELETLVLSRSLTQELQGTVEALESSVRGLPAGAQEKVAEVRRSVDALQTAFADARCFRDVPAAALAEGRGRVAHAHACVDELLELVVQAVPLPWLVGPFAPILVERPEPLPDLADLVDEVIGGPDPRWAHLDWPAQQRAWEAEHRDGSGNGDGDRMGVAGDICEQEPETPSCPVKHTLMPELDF
Target sequence (Q8WTS1 whole entry, looked up): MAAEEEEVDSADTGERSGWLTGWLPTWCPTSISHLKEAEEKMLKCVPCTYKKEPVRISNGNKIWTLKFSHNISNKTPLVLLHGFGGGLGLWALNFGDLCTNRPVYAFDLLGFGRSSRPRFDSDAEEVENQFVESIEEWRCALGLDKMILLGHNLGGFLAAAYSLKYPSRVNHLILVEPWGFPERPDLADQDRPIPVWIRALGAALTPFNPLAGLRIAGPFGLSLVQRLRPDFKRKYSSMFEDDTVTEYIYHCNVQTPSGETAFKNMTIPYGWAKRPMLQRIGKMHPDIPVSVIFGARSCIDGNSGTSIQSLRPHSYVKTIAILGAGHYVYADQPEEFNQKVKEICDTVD
B2AR ag: beta2AR agonists driving receptor internalization, primary screen, cell-based, FAP fluorogen, flow cytometry; Beta-2 adrenergic receptor (Homo sapiens), P07550; Am2.2-beta2AR cells; response, % (test concentration not listed); 0.43% of 340,000 active; AID 504454, 2011;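 active = response above a set limit, near 3 SD of response in nonfluorescent compounds, cut at about 42% in these data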
MC4R barr agon: MC4R agonists recruiting beta-arrestin, primary screen, cell-based, luminescence, agonist arm of biased-ligand search; Melanocortin receptor 4 (Homo sapiens), P32245; U2OS MC4R beta-arrestin complementation; percent of melanotan II response, DMSO zero; activation, % at 8.9 µM; 0.98% of 360,000 active;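 active = activation above a per-plate cutoff, the mean activation of sample wells on that plate plus 3 SD, cut at about 8% in these data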
PfG6PD inh: PfG6PD enzyme inhibitors, primary screen, biochemical, fluorescence intensity, uHTS | inhibition, % at 20 µM | PfGluPho enzyme, NADPH resazurin-diaphorase fluorescence | 0.78% of 350,000 active;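 active = inhibition reaching at least a set limit at 20 µM in the primary screen, cut at about 59% in these data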;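 also: 0% = DMSO wells with substrate and 100% = DMSO wells lacking glucose-6-phosphate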
MC4R antagonist: MC4R antagonists of cAMP signaling, primary screen, cell-based, TR-FRET, antagonist arm of biased-ligand search; Melanocortin receptor 4 (Homo sapiens), P32245; MC4R-expressing cells, MTII-stimulated cAMP, LANCE TR-FRET; inhibition, % at 6.5 µM; 0.48% of 360,000 active;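 active = inhibition above its plate's cutoff, the mean of tested wells on that plate plus 3 SD, cut at about 29% in these data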;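 also: 0% = Melanotan II alone and 100% = Melanotan II plus saturating MCL0020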
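Assay system: human MC4R-expressing U2OS cells; reagent: Melanotan II stimulation of cells; dosing: 6.5 µM single dose; timing: compound 30 min, challenge 1 h, detection 1 h; signal: TR-FRET cAMP assay; replicates: one well per compound, no replicates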
ABHD5 PLIN5 conf: ABHD5-PLIN5 interaction inhibitors, confirmation, biochemical, luminescence; inhibition, % at 4 µM; shares compounds with ABHD5 PLIN5 PPI; AID 651612, 2012; 67% of 2,200 active; in the data active = inhibition above about 23%;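 also: 0% = DMSO vehicle wells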
HNF4 counter: HNF4 dimerization inhibitors, counter-screen for ABHD5-PLIN5 interaction inhibitor project, biochemical, split-luciferase complementation, luminescence; shares compounds with ABHD5 PLIN5 PPI; inhibition, % at 4 µM; 77% of 2,200 active;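 active = mean inhibition across replicate wells exceeding the computed hit threshold, cut at about 13% in these data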;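 also: light from luciferase halves that rejoin when HNF4 fusion proteins dimerize; 0% = DMSO only wells and the 100% control is not given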
Numbers without * were called inactive; nt = no result given.

SMILES	ABHD5 PLIN5 PPI	B2AR ag	MC4R barr agon	PfG6PD inh	MC4R antagonist	ABHD5 PLIN5 conf	HNF4 counter
O=[N+]([O-])c1ccc2nc(CN3CCCCC3)[nH]c2c1	-1	-1	-2	2	9	nt	nt
O=C(COc1ccccc1Cl)Nc1ccc(N2CCCC2)cc1	26*	-6	3	-3	4	45*	7
O=C(N/N=C/c1ccc(N2CCCCC2)o1)c1ccccc1[N+](=O)[O-]	26*	5	-3	31	17	38*	66*
COc1ccccc1N=CC=C1OC(C)(C)C(C)(C)O1	37*	0	-3	7	6	-5	10
O=C1c2ccccc2[C@@H]2C[C@@H](O)[C@H](Nc3cccc(C(F)(F)F)c3)CCN12	3	1	-3	7	15	nt	nt
NC(=O)N/N=C/c1ccc([N+](=O)[O-])o1	-5	3	-1	-4	-8	nt	nt
CC(C)NC(C(=O)Nc1cc(Cl)cc(Cl)c1)c1ccccc1 (configuration not stated)	54*	5	1	5	1	9	4
CC(C)(CN1CCCN(CC(C)(C)C(=O)O)C1=O)C(=O)O	-3	nt	-1	10	4	nt	nt
O=C(c1ccccc1NS(=O)(=O)c1ccc([N+](=O)[O-])cc1[N+](=O)[O-])N1O[C@@H]2C=C[C@H]1C2	27*	2	-3	14	-2	49*	74*
Brc1ccc2nc(-c3ccco3)c(CC3CCCCC3)n2c1	24*	nt	nt	nt	nt	28*	38*
Cc1ccc(-c2nn(-c3ccccc3)cc2C(=O)N2CCN(c3ccccn3)CC2)cc1	2	-20	-1	4	-1	nt	nt
O=C(NCc1ccccc1)C(CCc1ccccc1)n1c(=O)c(-c2ccccc2)nc2ccccc21 (configuration not stated)	38*	nt	nt	nt	nt	41*	28*
Cc1ccc(C(C)(C)C)cc1S(=O)(=O)N1CC(=O)Nc2ccccc21	1	6	2	17	-6	nt	nt
COc1ccc(CN(C)C(=O)CNC(=O)Cc2cccc3ccccc23)c(OC)c1OC	-5	5	-2	20	8	nt	nt
Cn1c(CCC(=O)Nc2cc(S(C)(=O)=O)ccc2Cl)nc2cc(S(=O)(=O)N3CCOCC3)ccc21	7	-8	-3	2	4	nt	nt
N#Cc1c(N)n(-c2ccc(N)cc2)c2nc3ccccc3nc12	4	-5	0	-15	-4	nt	nt
O=C(N1CCCCC1)C1(S(=O)(=O)c2ccccc2)CC=CC1	33*	4	-3	0	7	2	0
Cc1ccc2c(c1)c(C1=c3ccccc3=NC1=O)c(O)n2C	33*	-3	-2	-2	-6	88*	108*
COc1ccc(C(C(=O)NC(C)(C)C)n2c(=O)c(-c3ccco3)nc3ccccc32)cc1 (configuration not stated)	73*	nt	nt	nt	nt	63*	26*
O[C@@H]1CN(CC2CCCCC2)[C@@H](c2ccccc2)C[C@H]1n1cc(-c2ccc(F)cc2)nn1	-14	nt	3	21	9	nt	nt
CC(=O)Nc1ccc(C2=NNC(=Nc3ccc(S(=O)(=O)N4CCOCC4)cc3)SC2)cc1	75*	3	-2	54	10	59*	79*
Cn1c(SCc2ccc(Cl)cc2)nnc1C1CC1	-8	-9	-1	16	9	nt	nt
O=C(/C=C/c1ccccc1)c1ccc2c(c1)OCCCCO2	24*	7	0	12	2	53*	43*
COC(=O)/C(C#N)=C\c1c(OC)[nH]c2ccccc12	-2	8	0	-15	-5	nt	nt
Cc1ccccc1CS(=O)(=O)c1nnc([C@H](Cc2ccccc2)NC(=O)OC(C)(C)C)o1	43*	61*	-1	30	19	57*	105*
SMILES	ABHD5 PLIN5 PPI	B2AR ag	MC4R barr agon	PfG6PD inh	MC4R antagonist	ABHD5 PLIN5 conf	HNF4 counter
Cc1[nH]nc(C(F)(F)F)c1N=NN1CCOCC1	50*	-4	-1	20	-2	41*	76*
CC1(C)c2ccccc2N2CC(=O)NC21/C=C/c1ccco1 (configuration not stated)	27*	11	-1	45	4	19	21*
Cc1cc(C)c(C(=O)COC(=O)C2CC3CCCC(C2)C3=O)c(C)c1 (configuration not stated)	-7	-5	0	5	7	nt	nt
O=C(NCc1ccc2c(c1)OCO2)c1nc(S(=O)(=O)Cc2ccccc2)ncc1Cl	54*	10	-6	15	1	87*	106*
Cc1ccc(NC(=O)CCc2nnc3ccc(NCc4ccco4)nn23)nc1	39*	0	1	-11	-1	14	24*
CCOc1cc(/C=C\[N+](=O)[O-])ccc1OCC(=O)Nc1ccccc1C	55*	112*	1	30	-15	96*	102*
O=C1C=CC2(C=C1)O[C@H](Cc1ccccc1)[C@@H](Cc1ccccc1)O2	98*	38	-2	37	27	103*	109*
COc1ccccc1C1CC(c2ccco2)=NN1c1ccccc1 (configuration not stated)	-8	9	-1	4	9	nt	nt
Cn1c(CCCOc2ccc(Cl)cc2Cl)nnc1SCC(=O)Nc1ccc(F)c(Cl)c1	-6	-12	7	9	4	nt	nt
C[C@H](CO)N1C[C@H](C)[C@@H](CN(C)Cc2ccc(Cl)c(Cl)c2)Oc2c(NC(=O)Cc3ccccc3)cccc2C1=O	26*	12	0	4	11	5	0
CCN(CC(=O)Nc1c(F)cccc1F)C(=O)CSCC(=O)Nc1ccc(OC)cc1	26*	0	0	-1	7	3	-5
COc1cc2nc(Nc3ccc(C)c(C)c3)nc(N)c2cc1OC	10	22	0	19	3	nt	nt
CC(=O)OCC1=C(C(=O)O)N2C(=O)C(NC(=O)c3ccc(COc4c(C)cccc4Cl)o3)C2SC1 (configuration not stated)	25*	1	0	-2	3	18	17*

Screening results from PubChem BioAssay.
